# Data taken from ChEMBL document CHEMBL1135521 (J Med Chem, 2002).
# Columns and labels:
# [1] = molecular target: Human immunodeficiency virus type 1 protease (Human immunodeficiency virus 1, UniProt Q72874); assay: Concentration required to inhibit HIV-1 protease cleavage by 50%.
# [2] = Concentration required to cause 50% death of uninfected MT-4 cells.; type: ADME, cell-based, MT4; settings: human
# MT4 = assay: Concentration required to inhibit syncytia formation by 50% on MT-4 cells.; type: functional, cell-based; settings: Homo sapiens
# Outline: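 HIV-infected MT4 cell cultures were scored by observing the virus's fusogenic effect, that is, syncytium formation. EC50 is the concentration that halves syncytium formation, and compounds were tested up to 50 µM.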
# [3] = Selectivity index, expressed as the ratio of CC50 and EC50; settings: read-out: SI
# Outline: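 Ratio of CC50 to EC50 in HIV-infected MT4 cell cultures. The antiviral EC50 comes from inhibition of virus-induced syncytium formation (the fusogenic effect), scored by observing the cultures.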
Compound,IC50 [1] [µM],CC50 [2] [µM],EC50 (MT4) [µM],selectivity ratio [3]
CC(C)CN(C[C@@H](O)[C@@H](NC(=O)O[C@@H]1CCOC1)Sc1ccccc1)S(=O)(=O)c1ccc(N)cc1,16.7,> 50,> 50,
CC(C)CN(C[C@H](O)[C@H](NC(=O)O[C@@H]1CCOC1)Sc1ccccc1)S(=O)(=O)c1ccc(N)cc1,11.6,> 50,> 50,
CC(C)CN(CC(O)C(NC(=O)O[C@H]1CCOC1)Sc1ccccc1)S(=O)(=O)c1ccc(N)cc1 (some centres not stated),,> 50,50,> 1
CC(C)CN(C[C@@H](O)[C@H](Cc1ccccc1)NC(=O)O[C@H]1CCOC1)S(=O)(=O)c1ccc(N)cc1,,> 50,0.01,
CC(C)CN(C[C@H](O)[C@@H](NC(=O)O[C@@H]1CCOC1)Sc1ccccc1)S(=O)(=O)c1ccc(N)cc1,12.5,> 50,> 50,
CC(C)CN(C[C@@H](O)[C@H](NC(=O)O[C@@H]1CCOC1)Sc1ccccc1)S(=O)(=O)c1ccc(N)cc1,1.4,> 50,> 50,
